Test results reported in ChEMBL document CHEMBL1687853, “Increased glycolytic ATP synthesis is associated with tafenoquine resistance in Leishmania major” (Antimicrob Agents Chemother, 2011).
Active and inactive are the calls of the source. The rule behind the calls is not given here.

What was measured:
Leishmania major [1] = experiment: Resistant index, ratio of EC50 for tafenoquine-resistant promastigotes of Leishmania major R4 to EC50 for promastigotes of Leishmania major MHOM/JL/80/Friedlin; format: functional
In short: (§1)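 L. major Friedlin promastigotes, wild type or TFQ-resistant R4, were grown at 28°C in modified RPMI 1640 with 20% heat-inactivated FBS. R4 was selected stepwise from 2.5 to 4 μM TFQ over 10 weeks and kept in 4 μM. Parasites were exposed to increasing drug concentrations for 72 h at 28°C and viability was read by MTT. EC50 is 50% growth inhibition; resistance index is the R4/WT EC50 ratio.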

Leishmania major [2] = experiment: Antileishmanial activity against wild type promastigotes of Leishmania major MHOM/JL/80/Friedlin assessed as inhibition of parasite growth after 72 hrs by MTT assay; format: functional, organism-based; in short: as §1
Leishmania major [3] = experiment: Antileishmanial activity against tafenoquine-resistant promastigotes of Leishmania major R4 assessed as inhibition of parasite growth after 72 hrs by MTT assay; format: functional, organism-based; settings: R4, 72 h; in short: as §1
Leishmania major [4] = experiment: Induction of acidification in wild type promastigotes of Leishmania major MHOM/JL/80/Friedlin assessed as decrease of pH at 20 mM after 30 mins; format: functional, organism-based
In short: (§2)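 Promastigotes were loaded with BCECF-AM (5 µg/ml) in pH 7.4 standard buffer for 30 min at 28°C and washed twice. Cells at 2 × 10^7/ml in culture medium then received 20 mM sodium azide or 5 µM TFQ for 1, 3, 5, 10 or 30 min. The ratio at excitation 490/440 nm, emission 535 nm, was converted to pHi with a nigericin calibration curve.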

Leishmania major [5] = experiment: Drug uptake in promastigotes of tafenoquine-resistant promastigotes of Leishmania major revert R4 at 5 uM after 5 mins by spectrofluorometric technique; format: ADME, organism-based; settings: in vivo
Leishmania major [6] = experiment: Induction of acidification in tafenoquine-resistant promastigotes of Leishmania major revert R4 assessed as decrease of pH at 20 mM after 30 mins; format: functional, organism-based
In short: (§3)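 R4 or revertant promastigotes (R4 grown 1 month drug-free) were loaded with BCECF-AM (5 μg/ml, 30 min, 28°C) and washed. Cells at 2 × 10^7/ml in culture medium then received 5 μM TFQ or 20 mM sodium azide for 1–30 min. pHi came from the 490/440 nm excitation ratio (emission 535 nm), calibrated with nigericin-treated cells at set pH values.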

Leishmania major [7] = experiment: Drug uptake in promastigotes of tafenoquine-resistant promastigotes of Leishmania major R4 assessed per mg of protein at 5 uM after 15 mins by spectrofluorometric technique; format: ADME, organism-based; settings: in vivo, 0.25 h
In short: (§4)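 Promastigotes at 2 × 10^7/ml were given 5 μM TFQ for 15 min at 28°C in culture medium, washed twice with PBS and lysed in 10% SDS, pH 4. TFQ was read fluorimetrically with excitation at 340 nm and emission at 360–460 nm. For the alkalinization condition, parasites were pretreated with 20 mM NH4Cl for 1 min and then given TFQ in the continued presence of NH4Cl for 15 min.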

Leishmania major [8] = experiment: Effect on ATP synthesis in tafenoquine-resistant promastigotes of Leishmania major R4 assessed as increase of ATP level at up to 20 uM after 60 mins by celltiter- glo luminescent assay; format: functional, organism-based
In short: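 Promastigotes at 4 × 10^6/ml were incubated in culture medium with 1, 2, 5, 10 or 20 μM TFQ for 60 min. ATP was measured by CellTiter-Glo: an aliquot was mixed with an equal volume of reagent, held 10 min in the dark, and luminescence was read.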

Leishmania major [9] = experiment: Effect on ATP synthesis in wild type promastigotes of Leishmania major MHOM/JL/80/Friedlin assessed as decrease of ATP level up to 20 uM after 60 mins by celltiter- glo luminescent assay; format: functional, organism-based
In short: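 Promastigotes at 4 × 10^6/ml were held in culture medium with TFQ at 1, 2, 5, 10 or 20 µM for 60 min. Cells were mixed 1:1 with CellTiter-Glo and kept 10 min in the dark. Luminescence, proportional to ATP, was then read.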

Leishmania major [10] = experiment: Drug uptake in wild type promastigotes of Leishmania major MHOM/JL/80/Friedlin assessed per mg of protein at 5 uM after 15 mins by spectrofluorometric technique; format: ADME, organism-based; settings: in vivo, 0.25 h
In short: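 L. major Friedlin promastigotes, grown 48 h at 28°C in RPMI 1640 with 20% iFBS, were used at 2 × 10^7/ml. Cells were exposed to 5 µM TFQ for 15 min at 28°C in culture medium, washed twice in PBS and lysed in 10% SDS, pH 4. Emission was read at 360–460 nm with excitation at 340 nm.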

Leishmania major [11] = experiment: Drug uptake in wild type promastigotes of Leishmania major MHOM/JL/80/Friedlin at 2 uM after 5 mins by spectrofluorometric technique; format: ADME, organism-based; settings: in vivo
Leishmania major [12] = experiment: Drug uptake in wild type promastigotes of Leishmania major MHOM/JL/80/Friedlin assessed per mg of protein at 5 uM after 15 mins by spectrofluorometric technique in presence of ammonium chloride; settings: in vivo, 0.25 h
Leishmania major [13] = experiment: Drug uptake in promastigotes of tafenoquine-resistant promastigotes of Leishmania major R4 assessed per mg of protein at 5 uM after 15 mins by spectrofluorometric technique in presence of ammonium chloride; settings: in vitro, 0.25 h
Leishmania major [14] = experiment: Induction of acidification in tafenoquine-resistant promastigotes of Leishmania major revert R4 assessed as decrease of pH at 5 uM after 30 mins; format: functional, organism-based; in short: as §3
Leishmania major [15] = experiment: Induction of acidification in wild type promastigotes of Leishmania major MHOM/JL/80/Friedlin assessed as decrease of pH at 5 uM after 30 mins; format: functional, organism-based; in short: as §2
Leishmania major [16] = experiment: Drug uptake in promastigotes of tafenoquine-resistant promastigotes of Leishmania major R4 at 2.5 uM after 5 mins by spectrofluorometric technique; format: ADME, organism-based; settings: in vivo
Leishmania major [17] = experiment: Drug uptake in promastigotes of tafenoquine-resistant promastigotes of Leishmania major revert R4 assessed per mg of protein at 5 uM after 15 mins by spectrofluorometric technique; format: ADME, organism-based; settings: in vivo, 0.25 h; in short: as §4
Leishmania major [18] = experiment: Drug uptake in promastigotes of tafenoquine-resistant promastigotes of Leishmania major revert R4 assessed per mg of protein at 5 uM after 15 mins by spectrofluorometric technique in presence of ammonium chloride; settings: in vitro, 0.25 h
Leishmania major [19] = experiment: Induction of acidification in tafenoquine-resistant promastigotes of Leishmania major R4 assessed as decrease of pH at 5 uM after 30 mins; format: functional, organism-based; in short: as §3
Leishmania major [20] = experiment: Induction of acidification in tafenoquine-resistant promastigotes of Leishmania major R4 assessed as decrease of pH at 20 mM after 30 mins; format: functional, organism-based; in short: as §3

Row | Structure (SMILES) | Ratio EC50 (Leishmania major [1]) | EC50 (Leishmania major [2]) [µM] | EC50 (Leishmania major [3]) [µM] | further results
1 | CCN(CC)CCCCCCNc1cc(OC)cc2c(C)ccnc12.Cl.Cl | 2 | 12 | 24.5 | 
2 | C[C@@H]1[C@H](O)[C@@H](C)/C=C/C=C/C=C/C=C/C=C/C=C/C=C/[C@H](O[C@@H]2O[C@H](C)[C@@H](O)[C@H](N)[C@@H]2O)C[C@@H]2O[C@](O)(C[C@@H](O)C[C@@H](O)[C@H](O)CC[C@@H](O)C[C@@H](O)CC(=O)O[C@H]1C)C[C@H](O)[C@H]2C(=O)O [AMPHOTERICIN B] | 1.7 | 1.87 | 3.16 | 
3 | CCN(CC)CCCC(C)Nc1ccnc2cc(Cl)ccc12 (stereo not drawn) [CHLOROQUINE] | 1.3 | 18.8 | 23.8 | 
4 | COc1cccc2c1C(=O)c1c(O)c3c(c(O)c1C2=O)C[C@@](O)(C(C)=O)C[C@@H]3O[C@H]1C[C@H](N)[C@H](O)[C@H](C)O1 [DAUNORUBICIN] | 1.7 | 0.22 | 0.38 | 
5 | CC(=O)N1CCN(c2ccc(OCC3COC(Cn4ccnc4)(c4ccc(Cl)cc4Cl)O3)cc2)CC1 (stereo not drawn) [KETOCONAZOLE] | 1.4 | 20 | 28.1 | 
6 | OC(c1cc(C(F)(F)F)nc2c(C(F)(F)F)cccc12)C1CCCCN1 (stereo not drawn) [MEFLOQUINE] | 1.1 | 12.5 | 13.9 | 
7 | CCCCCCCCCCCCCCCCOP(=O)([O-])OCC[N+](C)(C)C [MILTEFOSINE] | 1.5 | 17.7 | 25.7 | 
8 | NC[C@@H]1O[C@H](O[C@H]2[C@@H](O)[C@H](O[C@@H]3[C@@H](O)[C@H](N)C[C@H](N)[C@H]3O[C@H]3O[C@H](CO)[C@@H](O)[C@H](O)[C@H]3N)O[C@@H]2CO)[C@H](N)[C@@H](O)[C@@H]1O [PAROMOMYCIN] | 1 | 4.29 | 3.98 | 
9 | N=C(N)c1ccc(OCCCCCOc2ccc(C(=N)N)cc2)cc1 [PENTAMIDINE] | 1.8 | 0.28 | 0.45 | 
10 | COc1cc(NC(C)CCCN)c2ncccc2c1 (stereo not drawn) [PRIMAQUINE] | 1.9 | 27.7 | 53 | 
11 | C=C[C@H]1CN2CC[C@H]1C[C@H]2[C@H](O)c1ccnc2ccc(OC)cc12 [QUININE] | 1 | 9.41 | 9.53 | 
12 | COc1cc(C)c2c(Oc3cccc(C(F)(F)F)c3)c(OC)cc(NC(C)CCCN)c2n1 (stereo not drawn) [TAFENOQUINE] | 2.5 | 2.24 | 5.49 | Activity (Leishmania major [4]): Active; Drug uptake (Leishmania major [5]): Active; Activity (Leishmania major [6]): Active; Drug uptake (Leishmania major [7]): 8809 a.u.; Activity (Leishmania major [8]): Active; Activity (Leishmania major [9]): Active; Drug uptake (Leishmania major [10]): 10775 a.u.; Drug uptake (Leishmania major [11]): Active; Drug uptake (Leishmania major [12]): 7009 a.u.; Drug uptake (Leishmania major [13]): 8462 a.u.; Activity (Leishmania major [14]): Active; Activity (Leishmania major [15]): Active; Drug uptake (Leishmania major [16]): Active; Drug uptake (Leishmania major [17]): 9657 a.u.; Drug uptake (Leishmania major [18]): 8524 a.u.; Activity (Leishmania major [19]): inactive; Activity (Leishmania major [20]): inactive
